Results reported in PubChem BioAssay.
Inconclusive results are not listed. Active and inactive are the calls of the source.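 The calls were made as follows, unless noted: active = cell viability at or below a set limit in both duplicate runs, the limit being the all-compound median minus 4 SD (cut at about 23% in these data, passing the limit was not always enough); inconclusive = no clear call, values can overlap the other calls; inactive = the rest.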

How the values were obtained:
[1] = S. cerevisiae growth inhibition in permissive medium (OD615), pilot counter-assay for S. cerevisiae lifespan shortening project, permissive growth control (AID 705;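 active = growth inhibition above 25% in both replicates, a cutoff set 3 SD above the mean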); conditions: OD615, 24 h, at 10 µM, active compounds read high
Method in brief: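 assay system = Saccharomyces cerevisiae strain carrying genetically modified DeaD replicative-lifespan system | technique = absorbance (optical density) at 615 nm | buffer or medium = permissive raffinose/galactose medium | timing = cells pre-grown 4 h, then 24 h compound exposure, 30 °C humidified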

[2] = S. cerevisiae growth inhibition in restrictive medium, OD615, pilot screen, restrictive growth control, yeast lifespan reduction project (AID 706;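 active = growth inhibition above a set limit, 3 SD over mean compound inhibition, in both replicates, cut at about 43% in these data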;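 also: modified DeaD lifespan yeast strain shifted to restrictive glucose medium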); conditions: OD615, 48 h, at 10 µM, active compounds read high
Method in brief: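 System: modified S. cerevisiae. Buffer or medium: CSMM-D glucose medium. Incubation: 4 h pre-growth plus 48 h compound exposure, 30 °C. Detection: absorbance (optical density) measured at 615 nm.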

[3] = doxorubicin toxicity protection in MRP-1 cells – H69AR cells, CellTiter-Glo, duplicate, MRP-1 activator project, pilot screen (AID 807;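 active = viability increase at or above a cutoff of the median across tested compounds plus 3 SD, cut at about 8.5% in these data, passing the limit was not always enough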;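 also: compound pretreatment 18-22 h then 72 h combined with doxorubicin; 0% = doxorubicin alone and 100% = vehicle without doxorubicin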); conditions: H69AR viability with doxorubicin, CellTiter-Glo luminescence; at 10 µM; active compounds read high
[4] = viability of HCT116 without oncogenic beta-catenin – human colon tumor cells, pilot screen (AID 823); conditions: HCT116 beta-catenin knockout viability, CellTiter-Glo, 60 h; at 10 µM; active compounds read low;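 also: 0% = wells killed by 20 µM Hyamine and 100% = untreated DMSO cell wells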
[5] = viability of PTEN-null HCT116 cells – cell-based, HCT116 clonal line, CellTiter-Glo, pilot screen (AID 824;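 active = viability at or below 27.92% in each of two runs, the all-compound median minus 4 SD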;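 also: 0% = 20 µM Hyamine control and 100% = vehicle cell control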); conditions: HCT116 PTEN-deleted viability, 60 h, at 10 µM, active compounds read low
[6] = RAM pathway blockade in budding yeast – dse1pr::URA3 reporter, 5-FOA selection, pilot screen (AID 869;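 active = inhibition over a set limit, the all-compound mean plus 3 SD, in both replicate runs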;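 also: 0% = DMSO wells with no growth and 100% = 10 µM 1-NA-PP1 with full growth; RAM network block rescues cells from 5-FOA so hits raise OD615 growth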); conditions: S. cerevisiae dse1pr::URA3 5-FOA growth, OD615, 2 d; at 10 µM; active compounds read high; strain carries analog-sensitive mutant Cbk1 kinase
[7] = RAM signaling pathway blockade in yeast – S. cerevisiae, Pdr1DBD-CYC8 efflux-inhibited sensitized strain, primary screen (AID 1298;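 active = RAM network inhibition above 8.4% in each of two replicates, 3 SD over the compound average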;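 also: 0% = DMSO untreated cells without growth and 100% = 10 µM 1-NA-PP1 full growth; higher means more yeast growth rescued from 5-FOA killing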); conditions: S. cerevisiae cbk1-as DSE1-URA3 strain, 5-FOA growth OD615, 2 d; at 50 µM; active compounds read high

COCCCNC(=O)Cn1ncc2ccsc2c1=O
inactive: growth inhibition [1] -4.86% | growth inhibition [2] 3.33% | viability increase [3] 1.3% | viability [4] 107% | viability [5] 101% | inhibition [6] -0.05% | RAM network inhibition [7] -0.97%

CC(C)c1cc(C(=O)Nc2ccc3c(c2)OCO3)no1
inactive: growth inhibition [1] -13.7% | growth inhibition [2] 4.26% | viability increase [3] -4.63% | viability [4] 94.2% | viability [5] 92.8% | inhibition [6] 1.88% | RAM network inhibition [7] 3.88%

COc1cccc(-n2nnc3c(=O)n(CC(=O)NCC4CCCO4)cnc32)c1 (configuration not stated)
inactive: growth inhibition [1] 2.81% | growth inhibition [2] -2.83% | viability increase [3] 0.22% | viability [4] 101% | viability [5] 93.7% | inhibition [6] -0.415% | RAM network inhibition [7] 5.27%

COc1ccc(N(CC(=O)N2CCN(C)CC2)S(=O)(=O)c2ccccc2)cc1OC
inactive: growth inhibition [1] -16.8% | growth inhibition [2] -19.4% | viability increase [3] -1.07% | viability [4] 104% | viability [5] 91.8% | inhibition [6] 0.195% | RAM network inhibition [7] 1.1%

OCCOCCn1c(-c2ccccc2)nc(=S)c2c1CCCC2
inactive: growth inhibition [1] -3.65% | growth inhibition [2] 14.6% | viability increase [3] -0.07% | viability [4] 102% | viability [5] 106% | inhibition [6] 0.73% | RAM network inhibition [7] 6.53%

CCCCn1c(CN2CCOCC2)nc2c1c(=O)n(C)c(=O)n2C
inactive: growth inhibition [1] -1.51% | growth inhibition [2] -7.03% | viability increase [3] -1.72% | viability [4] 93.8% | viability [5] 89.6% | inhibition [6] 0.375% | RAM network inhibition [7] 2.4%

COc1ccc(C2C(C(=O)c3cccs3)=C(O)C(=O)N2c2nnc(C)s2)cc1OC (configuration not stated)
inactive: growth inhibition [1] -6.25% | growth inhibition [2] 9.11% | viability increase [3] 1.59% | viability [4] 102% | viability [5] 101% | inhibition [6] 1.33% | RAM network inhibition [7] 2.05%

O=C(CCc1ccccc1)Nc1nnc(-c2cccs2)o1
inactive: growth inhibition [1] -12.3% | growth inhibition [2] -2.62% | viability increase [3] -4.02% | viability [4] 103% | viability [5] 97.3% | inhibition [6] 1.6% | RAM network inhibition [7] 3.35%

Cc1ccc(O)c(C2=NOC(O)(C(F)(F)C(F)F)C2)c1 (configuration not stated)
inactive: growth inhibition [1] -0.995% | growth inhibition [2] 9.35% | viability increase [3] -5.27% | viability [4] 93.4% | viability [5] 92.9% | inhibition [6] 0.72% | RAM network inhibition [7] 5.23%

Cc1c(NC(=O)C2CC=CCC2C(=O)O)c(=O)n(-c2ccccc2)n1C (configuration not stated)
inactive: growth inhibition [1] -5.59% | growth inhibition [2] -6.86% | viability increase [3] -0.87% | viability [4] 101% | viability [5] 94.3% | inhibition [6] 1.54% | RAM network inhibition [7] 1.99%

COc1ccc(-n2nc3cc(C)c(NC(=O)CC(C)C)cc3n2)cc1
inactive: growth inhibition [1] -7.39% | growth inhibition [2] -3.86% | viability increase [3] -0.97% | viability [4] 94% | viability [5] 92.2% | inhibition [6] 0.405% | RAM network inhibition [7] 3.76%

Cc1onc(-c2ccccc2Cl)c1C(=O)Nc1ccc(OCC(=O)N2CCOCC2)cc1
inactive: growth inhibition [1] 2.78% | growth inhibition [2] 5.62% | viability increase [3] -2.3% | viability [4] 104% | viability [5] 99.5% | inhibition [6] 1.5% | RAM network inhibition [7] 5.11%

Cc1cc(Nc2ccc(Br)c(C)c2)n2nc(C)nc2n1
inactive: growth inhibition [1] -8.54% | growth inhibition [2] 4.61% | viability increase [3] -6.94% | viability [4] 80.9% | viability [5] 84.9% | inhibition [6] 0.65% | RAM network inhibition [7] 6.84%

O=C(c1cccc2c1-c1ccccc1/C2=N/O)N1CCCCC1
inactive: growth inhibition [1] 6.27% | growth inhibition [2] -0.58% | viability increase [3] -3.72% | viability [4] 88.5% | viability [5] 92.3% | inhibition [6] 0.91% | RAM network inhibition [7] 4.23%

O=C(CCN1C(=O)c2ccccc2C1=O)OCn1nnc2ccccc2c1=O
inactive: growth inhibition [1] -14.7% | growth inhibition [2] -15.3% | viability increase [3] -0.15% | viability [4] 107% | viability [5] 100% | inhibition [6] 4.12% | RAM network inhibition [7] 2.39%

COc1ccc(Br)cc1C1CC(=O)N2CN(Cc3ccccc3)CSC2=C1C#N (configuration not stated)
inactive: growth inhibition [1] 4.47% | growth inhibition [2] 12.8% | viability increase [3] -4.64% | viability [4] 85% | viability [5] 87.5% | inhibition [6] 2.63% | RAM network inhibition [7] 4.51%

c1ccc2c(c1)[nH]c1nc3nncn3nc12
inactive: growth inhibition [1] -7.18% | growth inhibition [2] -14.9% | viability increase [3] -1.07% | viability [4] 94% | viability [5] 93% | inhibition [6] 1.29% | RAM network inhibition [7] 7.04%

COc1cc2c(cc1OC)C(c1ccco1)CC(=O)N2 (configuration not stated)
inactive: growth inhibition [1] -6.61% | growth inhibition [2] -1.62% | viability increase [3] -2.43% | viability [4] 101% | viability [5] 101% | inhibition [6] 1.06% | RAM network inhibition [7] 3.34%

CCOCCCNC(=O)C(c1ccc(Cl)cc1)N1CCN(C(=O)c2ccco2)CC1 (configuration not stated)
inactive: growth inhibition [1] -19.4% | growth inhibition [2] -17.1% | viability increase [3] -2.12% | viability [4] 101% | viability [5] 96.2% | inhibition [6] 2.34% | RAM network inhibition [7] 5.86%

Cc1cc(NCc2ccccc2)nc(-c2ccccc2O)n1
inactive: growth inhibition [1] -1.8% | growth inhibition [2] -4.48% | viability increase [3] -1.24% | viability [4] 69.5% | viability [5] 70% | inhibition [6] 0.345% | RAM network inhibition [7] 0.61%

COc1ccc(N(CC(=O)NCc2cccs2)S(=O)(=O)c2cccnc2)cc1
inactive: growth inhibition [1] 5.41% | growth inhibition [2] 4.48% | viability increase [3] -0.05% | viability [4] 107% | viability [5] 106% | inhibition [6] 0.045% | RAM network inhibition [7] 7.1%

CCCc1cc(=O)[nH]c(SCC(=O)N2CCN(S(=O)(=O)c3ccc(C)cc3)C2)n1
inactive: growth inhibition [1] -4.67% | growth inhibition [2] -21.2% | viability increase [3] -1.75% | viability [4] 98.8% | viability [5] 85.6% | inhibition [6] 2.64% | RAM network inhibition [7] 3.8%

CC(C)n1c(CCC(=O)O)ccc1-c1ccccc1
inactive: growth inhibition [1] 3.21% | growth inhibition [2] 4.49% | viability increase [3] -0.71% | viability [4] 96% | viability [5] 101% | inhibition [6] 0.285% | RAM network inhibition [7] 1.3%

CCOC(=O)CNC(=O)c1c2c(nc3ccccc13)CCCC2
inactive: growth inhibition [1] -6.83% | growth inhibition [2] -1.75% | viability increase [3] -5.37% | viability [4] 95.4% | viability [5] 88.2% | inhibition [6] 2.68% | RAM network inhibition [7] 5.74%

Cc1ccc(C(C)C)c(OCc2nc(-c3nonc3N)no2)c1
active: viability increase [3] 8.48%
inactive: growth inhibition [1] -13% | growth inhibition [2] -14.4% | viability [4] 88.3% | viability [5] 81.2% | inhibition [6] 1.71% | RAM network inhibition [7] 3.09%

COc1ccc(N2C(=O)c3ccccc3NC23CCCCC3)cc1
inactive: growth inhibition [1] -13.4% | growth inhibition [2] -9.03% | viability increase [3] -1.34% | viability [4] 94.8% | viability [5] 91.5% | inhibition [6] 0.47% | RAM network inhibition [7] 1.91%

O=C(CCNS(=O)(=O)c1cccc2nsnc12)NCCC1=CCCCC1
inactive: growth inhibition [1] -8.97% | growth inhibition [2] -9.04% | viability increase [3] -2.88% | viability [4] 90.6% | viability [5] 94.8% | inhibition [6] 2.49% | RAM network inhibition [7] 6.94%

COc1cccc(C(=O)N2CCSC2=S)c1
inactive: growth inhibition [1] -10.4% | growth inhibition [2] 3.34% | viability increase [3] -0.12% | viability [4] 97% | viability [5] 97.5% | inhibition [6] 0% | RAM network inhibition [7] -1.3%

COc1ccc(NC(=O)CSc2nnc(-c3ccccn3)n2N)cc1
inactive: growth inhibition [1] -5.41% | growth inhibition [2] 13.7% | viability increase [3] -0.74% | viability [4] 101% | viability [5] 97.3% | inhibition [6] 0.535% | RAM network inhibition [7] 4.82%

COc1ccccc1-c1cc(C(=O)N2CCCCC2)no1
inactive: growth inhibition [1] -6.35% | growth inhibition [2] 11.2% | viability increase [3] -0.55% | viability [4] 103% | viability [5] 93.2% | inhibition [6] 2.1% | RAM network inhibition [7] 4.18%

CCN1c2ccccc2NC2C1C(C(C)=O)C(=O)N2c1ccc(Cl)cc1 (configuration not stated)
inactive: growth inhibition [1] -2.96% | growth inhibition [2] -9.21% | viability increase [3] -5.03% | viability [4] 84.3% | viability [5] 72.2% | inhibition [6] 1.32% | RAM network inhibition [7] 5.6%

COc1cc(OC)c(Nc2cc(C)nc3nc(C)nn23)cc1Cl
inactive: growth inhibition [1] 4.72% | growth inhibition [2] -1.03% | viability increase [3] -1.47% | viability [4] 106% | viability [5] 104% | inhibition [6] 3.52% | RAM network inhibition [7] -0.72%

O=C(NC12CC3CC(CC(C3)C1)C2)c1cccnc1
inactive: growth inhibition [1] -3.12% | growth inhibition [2] 15.7% | viability increase [3] -0.51% | viability [4] 104% | viability [5] 97.7% | inhibition [6] 2.61% | RAM network inhibition [7] 3.7%

COc1cccc(N2CCN(C3CC(=O)N(c4ccc(Cl)cc4)C3=O)CC2)c1 (configuration not stated)
inactive: growth inhibition [1] -8.98% | growth inhibition [2] -2.62% | viability increase [3] -0.33% | viability [4] 96.2% | viability [5] 91.6% | inhibition [6] 0.57% | RAM network inhibition [7] 5.46%

O=C1Nc2ccccc2C(O)(C(=O)NCc2ccc3c(c2)OCO3)N1c1ccccc1 (configuration not stated)
inactive: growth inhibition [1] -2.08% | growth inhibition [2] -15.5% | viability increase [3] -3.17% | viability [4] 91.7% | viability [5] 92.5% | inhibition [6] 0.54% | RAM network inhibition [7] 0.05%

COc1ccccc1C(=O)Nc1ccc2oc(-c3ccc(F)cc3)nc2c1
inactive: growth inhibition [1] -2.88% | growth inhibition [2] 0.83% | viability increase [3] -2.78% | viability [4] 96% | viability [5] 96.5% | inhibition [6] 2.88% | RAM network inhibition [7] 1.85%
